Reference: ChEMBL document CHEMBL5303300, “EUbOPEN Chemogenomics Library - Multiplex” (2023)
Values joined by “and” are separate entries in the source; they are usually repeats but may differ in a detail not shown here. Identical values can stand only once.

System: U2OS
Experiment: Multiplex assay against U2OS
Format: toxicity, cell-based
Settings: human, number of replicates 2
In short: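 Tubulin, mitochondrial-mass and membrane-permeability phenotypes are per cents of healthy-nucleus cells. Cells were gated by CellPathfinder machine learning into Hoechst high-intensity objects or normal cells, normal cells into healthy, pyknosed or fragmented nuclei, and pyknosed cells into mitotic or apoptotic. Before that, live cells stained at seeding with Hoechst33342, BioTracker Green Microtubule Cytoskeleton Dye, MitoTracker Red and Annexin V Alexa Fluor 680 were imaged on a CQ1 microscope at 37°C and 5% CO2 after compound addition.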

[1] = 12 h, 1 µM, compound concentration 1 uM
[2] = 12 h, 10 µM, compound concentration 10 uM
[3] = 24 h, 1 µM, compound concentration 1 uM
[4] = 24 h, 10 µM, compound concentration 10 uM
[5] = 48 h, 1 µM, compound concentration 1 uM
[6] = 48 h, 10 µM, compound concentration 10 uM

SMILES: COc1ccncc1C(=O)NC(=O)Nc1ccc(-c2ccccc2)c(C(F)(F)F)c1
- Population Apoptotic (%) [1]: 33% and 36%
- Population Healthy Nuclei (%) [1]: 65% and 86%
- Population Hoechst High Intensity Objects (%) [1]: 0%
- Population Membrane Permeable-Phenotype (%) [1]: 0% and 1%
- Population Mitochondria Different-Phenotype (%) [1]: 0% and 1%
- Population Mitotic Cells (%) [1]: 66% and 63%
- Population Normal (%) [1]: 100%
- Population Pyknosed Nuclei (%) [1]: 11% and 9%
- Population Tubulin-Different-Phenotype (%) [1]: 58% and 88%
- Population Apoptotic (%) [2]: 25% and 33%
- Population Fragmented Nuclei (%) [2]: 8% and 2%
- Population Healthy Nuclei (%) [2]: 75% and 88%
- Population Hoechst High Intensity Objects (%) [2]: 0%
- Population Membrane Permeable-Phenotype (%) [2]: 2% and 1%
- Population Mitochondria Different-Phenotype (%) [2]: 2% and 1%
- Population Mitotic Cells (%) [2]: 75% and 66%
- Population Normal (%) [2]: 100%
- Population Pyknosed Nuclei (%) [2]: 16% and 9%
- Population Tubulin-Different-Phenotype (%) [2]: 67% and 78%
- Population Apoptotic (%) [3]: 66% and 57%
- Population Healthy Nuclei (%) [3]: 63% and 90%
- Population Hoechst High Intensity Objects (%) [3]: 0%
- Population Membrane Permeable-Phenotype (%) [3]: 4% and 2%
- Population Mitochondria Different-Phenotype (%) [3]: 0% and 1%
- Population Mitotic Cells (%) [3]: 33% and 42%
- Population Normal (%) [3]: 100%
- Population Pyknosed Nuclei (%) [3]: 15% and 6%
- Population Tubulin-Different-Phenotype (%) [3]: 62% and 89%
- Population Apoptotic (%) [4]: 66% and 31%
- Population Fragmented Nuclei (%) [4]: 1% and 3%
- Population Healthy Nuclei (%) [4]: 93% and 90%
- Population Hoechst High Intensity Objects (%) [4]: 0%
- Population Membrane Permeable-Phenotype (%) [4]: 5% and 0%
- Population Mitochondria Different-Phenotype (%) [4]: 0%
- Population Mitotic Cells (%) [4]: 33% and 68%
- Population Normal (%) [4]: 100%
- Population Pyknosed Nuclei (%) [4]: 5% and 6%
- Population Tubulin-Different-Phenotype (%) [4]: 72% and 79%
- Population Apoptotic (%) [5]: 60% and 43%
- Population Healthy Nuclei (%) [5]: 70% and 90%
- Population Hoechst High Intensity Objects (%) [5]: 0%
- Population Membrane Permeable-Phenotype (%) [5]: 2% and 1%
- Population Mitochondria Different-Phenotype (%) [5]: 2% and 0%
- Population Mitotic Cells (%) [5]: 40% and 56%
- Population Normal (%) [5]: 100%
- Population Pyknosed Nuclei (%) [5]: 10% and 7%
- Population Tubulin-Different-Phenotype (%) [5]: 65% and 90%
- Population Apoptotic (%) [6]: 23% and 69%
- Population Fragmented Nuclei (%) [6]: 7% and 2%
- Population Healthy Nuclei (%) [6]: 81% and 93%
- Population Hoechst High Intensity Objects (%) [6]: 0%
- Population Membrane Permeable-Phenotype (%) [6]: 0%
- Population Mitochondria Different-Phenotype (%) [6]: 0%
- Population Mitotic Cells (%) [6]: 76% and 30%
- Population Normal (%) [6]: 100% and 99%
- Population Pyknosed Nuclei (%) [6]: 10% and 4%
- Population Tubulin-Different-Phenotype (%) [6]: 83%

SMILES: COc1ccc2cc(S(=O)(=O)N[C@H](CC(=O)N[C@H](Cc3ccc(CN4[C@H](C)CCC[C@@H]4C)cc3)C(=O)N(C)C(C)C)c3ccc4c(c3)OCO4)ccc2c1.Cl
- Population Apoptotic (%) [1]: 20% and 30%
- Population Fragmented Nuclei (%) [1]: 8% and 4%
- Population Healthy Nuclei (%) [1]: 76% and 85%
- Population Hoechst High Intensity Objects (%) [1]: 2% and 0%
- Population Membrane Permeable-Phenotype (%) [1]: 11% and 14%
- Population Mitochondria Different-Phenotype (%) [1]: 7% and 20%
- Population Mitotic Cells (%) [1]: 80% and 69%
- Population Normal (%) [1]: 97% and 99%
- Population Pyknosed Nuclei (%) [1]: 14% and 10%
- Population Tubulin-Different-Phenotype (%) [1]: 30% and 45%
- Population Apoptotic (%) [2]: 100% and 66%
- Population Healthy Nuclei (%) [2]: 50% and 75%
- Population Hoechst High Intensity Objects (%) [2]: 3% and 0%
- Population Membrane Permeable-Phenotype (%) [2]: 81% and 37%
- Population Mitochondria Different-Phenotype (%) [2]: 81% and 58%
- Population Normal (%) [2]: 96% and 100%
- Population Pyknosed Nuclei (%) [2]: 18% and 21%
- Population Tubulin-Different-Phenotype (%) [2]: 93% and 100%
- Population Apoptotic (%) [3]: 50%
- Population Fragmented Nuclei (%) [3]: 5% and 6%
- Population Healthy Nuclei (%) [3]: 79% and 73%
- Population Hoechst High Intensity Objects (%) [3]: 2% and 0%
- Population Membrane Permeable-Phenotype (%) [3]: 3% and 11%
- Population Mitochondria Different-Phenotype (%) [3]: 12% and 21%
- Population Mitotic Cells (%) [3]: 50% and 49%
- Population Normal (%) [3]: 97% and 99%
- Population Pyknosed Nuclei (%) [3]: 15% and 19%
- Population Tubulin-Different-Phenotype (%) [3]: 32% and 42%
- Population Apoptotic (%) [4]: 72% and 81%
- Population Fragmented Nuclei (%) [4]: 21% and 7%
- Population Healthy Nuclei (%) [4]: 43% and 62%
- Population Hoechst High Intensity Objects (%) [4]: 3% and 0%
- Population Membrane Permeable-Phenotype (%) [4]: 92% and 74%
- Population Mitochondria Different-Phenotype (%) [4]: 71% and 61%
- Population Mitotic Cells (%) [4]: 27% and 18%
- Population Normal (%) [4]: 96% and 100%
- Population Pyknosed Nuclei (%) [4]: 34% and 30%
- Population Tubulin-Different-Phenotype (%) [4]: 100% and 98%
- Population Apoptotic (%) [5]: 76% and 84%
- Population Fragmented Nuclei (%) [5]: 18% and 7%
- Population Healthy Nuclei (%) [5]: 60% and 74%
- Population Hoechst High Intensity Objects (%) [5]: 0%
- Population Membrane Permeable-Phenotype (%) [5]: 7% and 13%
- Population Mitochondria Different-Phenotype (%) [5]: 10% and 18%
- Population Mitotic Cells (%) [5]: 23% and 15%
- Population Normal (%) [5]: 100% and 99%
- Population Pyknosed Nuclei (%) [5]: 20% and 17%
- Population Tubulin-Different-Phenotype (%) [5]: 25% and 32%
- Population Apoptotic (%) [6]: 100% and 95%
- Population Healthy Nuclei (%) [6]: 22% and 42%
- Population Hoechst High Intensity Objects (%) [6]: 0%
- Population Membrane Permeable-Phenotype (%) [6]: 83% and 85%
- Population Mitochondria Different-Phenotype (%) [6]: 50% and 70%
- Population Mitotic Cells (%) [6]: 0% and 4%
- Population Normal (%) [6]: 100%
- Population Pyknosed Nuclei (%) [6]: 40% and 51%
- Population Tubulin-Different-Phenotype (%) [6]: 83% and 99%

SMILES: COc1cc(N(C)c2ccnc3ccc(C(F)(F)F)cc23)cc(OC)c1OC
- Population Apoptotic (%) [1]: 75% and 100%
- Population Healthy Nuclei (%) [1]: 84% and 54%
- Population Hoechst High Intensity Objects (%) [1]: 0%
- Population Membrane Permeable-Phenotype (%) [1]: 2% and 8%
- Population Mitochondria Different-Phenotype (%) [1]: 3% and 0%
- Population Mitotic Cells (%) [1]: 25% and 0%
- Population Normal (%) [1]: 100%
- Population Pyknosed Nuclei (%) [1]: 10% and 22%
- Population Tubulin-Different-Phenotype (%) [1]: 76% and 50%
- Population Apoptotic (%) [2]: 50% and 51%
- Population Healthy Nuclei (%) [2]: 65% and 78%
- Population Hoechst High Intensity Objects (%) [2]: 0%
- Population Membrane Permeable-Phenotype (%) [2]: 10% and 4%
- Population Mitochondria Different-Phenotype (%) [2]: 10% and 5%
- Population Mitotic Cells (%) [2]: 50% and 48%
- Population Normal (%) [2]: 100%
- Population Pyknosed Nuclei (%) [2]: 6% and 16%
- Population Tubulin-Different-Phenotype (%) [2]: 26% and 34%
- Population Apoptotic (%) [3]: 100% and 86%
- Population Fragmented Nuclei (%) [3]: 10% and 3%
- Population Healthy Nuclei (%) [3]: 75% and 92%
- Population Hoechst High Intensity Objects (%) [3]: 0%
- Population Membrane Permeable-Phenotype (%) [3]: 0%
- Population Mitochondria Different-Phenotype (%) [3]: 4% and 0%
- Population Mitotic Cells (%) [3]: 0% and 13%
- Population Normal (%) [3]: 100%
- Population Pyknosed Nuclei (%) [3]: 14% and 4%
- Population Tubulin-Different-Phenotype (%) [3]: 57% and 76%
- Population Apoptotic (%) [4]: 66% and 75%
- Population Healthy Nuclei (%) [4]: 65% and 79%
- Population Hoechst High Intensity Objects (%) [4]: 0%
- Population Membrane Permeable-Phenotype (%) [4]: 0% and 5%
- Population Mitochondria Different-Phenotype (%) [4]: 14% and 9%
- Population Mitotic Cells (%) [4]: 33% and 24%
- Population Normal (%) [4]: 100%
- Population Pyknosed Nuclei (%) [4]: 9% and 15%
- Population Tubulin-Different-Phenotype (%) [4]: 47% and 45%
- Population Apoptotic (%) [5]: 75% and 73%
- Population Fragmented Nuclei (%) [5]: 11% and 3%
- Population Healthy Nuclei (%) [5]: 80% and 90%
- Population Hoechst High Intensity Objects (%) [5]: 0%
- Population Membrane Permeable-Phenotype (%) [5]: 2% and 1%
- Population Mitochondria Different-Phenotype (%) [5]: 2% and 0%
- Population Mitotic Cells (%) [5]: 25% and 26%
- Population Normal (%) [5]: 100%
- Population Pyknosed Nuclei (%) [5]: 7% and 6%
- Population Tubulin-Different-Phenotype (%) [5]: 76% and 84%
- Population Apoptotic (%) [6]: 66% and 72%
- Population Healthy Nuclei (%) [6]: 58% and 87%
- Population Hoechst High Intensity Objects (%) [6]: 0%
- Population Membrane Permeable-Phenotype (%) [6]: 11% and 3%
- Population Mitochondria Different-Phenotype (%) [6]: 14% and 4%
- Population Mitotic Cells (%) [6]: 33% and 27%
- Population Normal (%) [6]: 100%
- Population Pyknosed Nuclei (%) [6]: 26% and 9%
- Population Tubulin-Different-Phenotype (%) [6]: 40% and 49%

SMILES: CS(=O)(=O)c1ccc(C(=O)Nc2ccc(F)c(COc3ccc(Br)cc3CNCCO)c2)c(Cl)c1.O=CO
- Population Apoptotic (%) [1]: 50% and 63%
- Population Healthy Nuclei (%) [1]: 75% and 84%
- Population Hoechst High Intensity Objects (%) [1]: 0%
- Population Mitotic Cells (%) [1]: 50% and 36%
- Population Apoptotic (%) [2]: 85% and 58%
- Population Healthy Nuclei (%) [2]: 80% and 77%
- Population Hoechst High Intensity Objects (%) [2]: 2% and 0%
- Population Mitotic Cells (%) [2]: 14% and 41%
- Population Apoptotic (%) [3]: 62% and 73%
- Population Healthy Nuclei (%) [3]: 74% and 90%
- Population Hoechst High Intensity Objects (%) [3]: 0%
- Population Mitotic Cells (%) [3]: 37% and 26%
- Population Apoptotic (%) [4]: 90% and 71%
- Population Healthy Nuclei (%) [4]: 68%
- Population Hoechst High Intensity Objects (%) [4]: 0%
- Population Apoptotic (%) [5]: 83%
- Population Healthy Nuclei (%) [5]: 81% and 87%
- Population Hoechst High Intensity Objects (%) [5]: 0%
- Population Mitotic Cells (%) [5]: 16%
- Population Apoptotic (%) [6]: 66% and 89%
- Population Healthy Nuclei (%) [6]: 45% and 67%
- Population Hoechst High Intensity Objects (%) [6]: 0%
